# Screens: PubChem BioAssay, Johns Hopkins Ion Channel Center
# This is a sample that favours compounds with a hit; in the whole collection about 2.3% have one here.
# TRPC6 inhibitor – mouse TRPC6 channel inhibitors, primary screen, cell-based, HEK293, membrane potential dye | ACh-evoked depolarization; hits give low values | B-score at 10 µM | hit rate 1.1% among 310,000;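 active means B-score under library mean minus 3 SD, initial fluorescence not abnormally high, positive integrated signal ratio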;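 further: B-score derived from integrated fluorescence ratio over the kinetic read; more negative B-score means stronger inhibition of depolarization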
# TRPC4 agonist – activators of mouse TRPC4 channel, primary screen, Fluo4 calcium, HEK293 TRPC4beta/mu-opioid cells. Fluo4 calcium fluorescence; hits give high values. B-score at 10 µM. hit rate 0.49% among 310,000;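 active means B-score above 5 SD of library B-scores, and initial fluorescence ratio not above library mean plus 5 SD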;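 further: positive B-score marks a calcium rise read as TRPC4 activation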
#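 System: HEK293 cells stably co-expressing mouse TRPC4beta and mu-opioid receptor; Schedule: Fluo4 dye loading 45 min at room temperature, 110 s recording; Detection: Fluo4 fluorescence, kinetic; Evaluation: B-scored integrated calcium fluorescence ratio; Controls: buffer (low) and maximal DAMGO (high).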
# TRPC6 activator – mouse TRPC6 channel activators, primary screen, cell-based, HEK293, membrane potential dye; Short transient receptor potential channel 6 (Mus musculus), Q61143; HEK293-TRPC6 membrane potential dye fluorescence; hits give high values; hit rate 0.13% among 310,000; B-score at 10 µM;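 active means B-score of the integrated fluorescence ratio above library mean plus 3 SD, and starting fluorescence ratio within library mean plus 5 SD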;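 further: higher score means more depolarization so channel activation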
# TRPC4 potent – positive allosteric modulators of TRPC4, primary screen, cell-based, mouse TRPC4beta, HEK293 mu-opioid, Fluo-4 calcium. DAMGO EC20, Fluo-4 Ca2+ flux; hits give high values. B-score at 10 µM. hit rate 0.42% among 310,000. AID 2227, 2009;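 active means B-score of calcium response area above 5 SD of library B-scores, with initial fluorescence ratio within 5 SD of library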;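 further: B-score of integrated fluorescence ratio over time as area under calcium response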
# TRPC4 block – inhibitors of mouse TRPC4 channel, primary screen, Fluo4 calcium, HEK293 TRPC4beta/mu-opioid cells; Short transient receptor potential channel 4 (Mus musculus), Q9QUQ5; DAMGO-evoked Fluo4 calcium flux; hits give low values; B-score at 10 µM; hit rate 0.39% among 300,000; AID 2247, 2010;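 active means B-score over 3 SD under the library average, no early fluorescence shift, positive overall ratio signal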
#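 Assay system – HEK293 line stably carrying TRPC4beta and mu-opioid receptor · Doses – single dose · Detection – Fluo4 calcium-dye fluorescence, kinetic read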
# The depositor's hits bear a star; i = inactive.
SMILES,TRPC6 inhibitor,TRPC4 agonist,TRPC6 activator,TRPC4 potent,TRPC4 block
Cc1nn(C)c(C)c1Sc1ccc(Br)cc1,i,i,i,i,-6*
CCN(CC)CCCNCC(=O)Nc1ccc(OC)c(Cl)c1,i,65*,i,i,i
Cn1c(CNC(=O)CNC(=O)Cc2ccccc2)cc(=O)n(C)c1=O,i,i,i,i,i
CCOc1cc(C(=O)O/N=C(\N)c2ccccn2)cc(OCC)c1OCC,i,i,i,i,i
O=C(Nc1ccc2c(c1)CCC2)c1ccc(Cl)nc1,i,i,i,i,-6*
Cc1cc(OCCCn2ccnc2)ccc1[N+](=O)[O-],i,43*,i,21*,i
COc1cc(/C=C(/C#N)C(=O)c2c(C)[nH]c3ccccc23)ccc1OCC#N,i,i,i,10*,i
COc1cc(C(Nc2ccccn2)c2c(NC(=O)c3ccco3)sc(C)c2C)cc(OC)c1OC (configuration not stated),i,i,i,i,i
CCOC(=O)CSc1nc(C(C)C)nc2sc(C)c(C)c12,i,i,i,i,i
COc1ccc(-c2cnc(N)n2CC2CCCO2)cc1 (configuration not stated),i,i,i,i,i
CCOC(=O)c1cnc2ccccc2c1NCc1ccco1,i,i,i,i,-6*
CCc1ccc(S(=O)(=O)/N=C2\C=C(NS(=O)(=O)c3ccccc3)C(=O)c3ccccc32)cc1,i,i,i,i,i
CN(C)c1ccc(C2N3CC4(C)CN2CC(C)(C3)C4O)cc1 (configuration not stated),i,i,i,i,i
C/C(=N\OC(=O)c1c(-c2ccccc2Cl)noc1C)c1nccs1,i,i,i,i,i
Clc1ccc2nc(N3CCNCC3)nc(-c3ccccc3)c2c1,i,102*,i,i,i
C/C(Cl)=C/Cn1c(SCCN2CCOCC2)nc2c1c(=O)[nH]c(=O)n2C,i,i,i,i,i
O=C1C2CC=CCC2C(=O)N1c1ccc(NCCc2ccccc2)c([N+](=O)[O-])c1 (configuration not stated),i,i,i,i,i
CCCN(CCC)CCCNC(=S)Nc1ccc2nc(N3CCN(C)CC3)cc(C)c2c1,i,i,i,13*,i
Cc1cc(OCCCCCn2ccnc2)cc(C)c1Cl,i,75*,i,i,i
CN(C(=O)c1cccs1)C1(C)CCS(=O)(=O)C1 (configuration not stated),i,i,i,i,i
O=C(Nc1nnc(-c2cccs2)o1)c1cccc(C(F)(F)F)c1,i,127*,i,i,i
Cc1cc(SCc2cccc([N+](=O)[O-])c2)nc(=O)[nH]1,i,i,i,i,i
COc1ccc(OC)c(S(=O)(=O)Nc2ccc3c(c2)N(C(C)=O)CCC3)c1,i,i,i,14*,i
Cc1cc(NCCN2CCCCC2)n2c(nc3ccccc32)c1C#N,-8.11*,i,i,i,i
CCn1c2ccccc2c2cnc(N=CN(C)C)c(C#N)c21,i,i,i,i,i
SMILES,TRPC6 inhibitor,TRPC4 agonist,TRPC6 activator,TRPC4 potent,TRPC4 block
N=c1oc2ccc(Cl)cc2cc1C(=O)NC1CCCCCC1,i,i,i,18*,i
COc1ccc2nc(C)cc(SCC(=O)NNC(=O)COc3ccc(C)cc3)c2c1,i,i,i,i,i
CCn1c(C2CC(=O)N(Cc3ccccc3)C2)nc2ccccc21 (configuration not stated),i,i,i,16*,i
CCCN(CCC)CCCNS(=O)(=O)c1ccc2c(c1)oc(=O)n2C,i,56*,i,i,i
CCN=C(Nc1ccc2c(c1)OCO2)SC1CC(=O)N(c2ccc(OC)cc2)C1=O (configuration not stated),i,i,i,i,i
COCCCNC(=O)c1ccc2c(c1)nc(C)n2-c1cccc(C)c1,i,i,i,i,i
CCOC(=O)c1cnc2ccc(C(=O)OC)cc2c1Nc1ccc2c(c1)OCCO2,i,i,i,i,i
Cc1cc(N2CCOCC2)nc2ccc(Cl)cc12,i,i,i,i,i
COc1ccc(CCN2C(=O)CC(NNC(=O)c3ccccc3Br)C2=O)cc1OC (configuration not stated),i,i,i,i,i
O=C(c1cccc(S(=O)(=O)N2CCc3ccccc32)c1)N1CCN(c2ccccn2)CC1,i,i,15.8*,i,i
CCOC(=O)Nc1ccc(Cc2ccncc2)cc1,i,i,i,i,i
CC(=O)c1ccc(-c2ccc(C(=O)N3CCC(C(N)=O)CC3)o2)cc1,i,i,i,i,i
O=c1oc(Nc2cccc(F)c2)nc2ccccc12,i,i,i,i,i
COc1cc([N+](=O)[O-])cc(/C=C2/SC(=S)N(Cc3ccccc3)C2=O)c1O,-6.31*,i,i,i,i
Cn1c(=O)c2c(nc(CN3CCc4ccccc4C3)n2Cc2ccccc2F)n(C)c1=O,i,169*,i,i,i
COC(=O)c1cc([N+](=O)[O-])ccc1N1CCN(Cc2ccccc2)CC1,i,i,i,11*,i
Cc1ccc(NS(=O)(=O)c2cc(C(=O)N3CCc4ccccc4C3)ccc2Cl)cc1,i,i,i,28*,i
COc1ccc(NS(=O)(=O)c2csc(C(N)=O)c2)cc1OC,i,i,i,16*,i
CC(=O)c1cccc(NC(=O)CC2Oc3ccc(C)cc3NC2=O)c1 (configuration not stated),i,i,i,i,i
c1ccc2c(c1)nc(N1CCCCCC1)c1ccccc12,i,i,i,i,i
NS(=O)(=O)c1ccc(CCNCc2ccccc2OCc2ccc(F)cc2)cc1,i,i,i,i,-6*
CCC(NC(=O)Nc1nnc(C(F)(F)F)s1)(C(F)(F)F)C(F)(F)F,-6.08*,i,i,i,i
